Screening data from PubChem.
Compounds with a hit are over-represented: about 1.9% of the library has one in this group of screens.
MT stabilize HCS: microtubule stabilizers in HeLa cells, primary screen, imaging, high-content imaging; HeLa tubulin immunostaining HCS, 24 h; share of cells brighter than vehicle mean+2SD; 200,000 tested, 0.83% active; % tubulin-high responders, % at 10 µM;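 active means plate Z-score above 3 for both tubulin-high and condensed-nucleus cell shares, with cell loss under 80%, at 10 µM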;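 further: anti alpha tubulin signal scored within the nucleus-defined area of each cell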
Insulin prom up: insulin promoter activators in MIN6 cells, imaging, high-content screening, mouse beta cells. MIN6 insulin promoter-GFP reporter; stronger effect = higher value. z-score at 5 µM. 190,000 tested, 0.3% active;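 active means z-score above 3 at 5 µM with at least 500 cells counted in the well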
Autophagy HCS: autophagy modulators in MEF cells, primary screen, imaging, high-content, MEF GFP-LC3; 190,000 tested, 0.98% active; MEF GFP-LC3 puncta imaging; test concentration mostly 10 µM; calls only at 10 µM (by protocol);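 active means percentage of spot-positive cells more than 3 SD above its plate mean, without a fluorescence outlier flag or 80% toxicity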;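 further: spot-positive cell cutoff set from DMSO-treated cells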
bCat nuc transl: modulators of beta-catenin nuclear translocation, primary screen, imaging, HeLa cells, immunofluorescence, high-content | nuclear translocation activity, % at 5 µM | 190,000 tested, 0.3% active | AID 1665, 2009;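 active means nuclear translocation activity above 50% at 5 µM, with a well cell count of 50 or more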;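 further: per-cell ratio of nuclear to cytoplasmic median beta-catenin stain intensity; plate controls were DMSO negative control for no effect and GSK-3 inhibitor IX positive control for full effect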
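System: HeLa cells, endogenous beta-catenin; compound dosing: 5 µM primary single dose, 0.1% DMSO, 0.02–20 µM confirmation series; incubation: 24 h compound exposure at 37°C, 5% CO2; signal: beta-catenin immunofluorescence imaging with DAPI; evaluation: % activation, nuclear-to-cytoplasmic median beta-catenin signal ratio per cell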
TbHK1 inh: Trypanosoma brucei hexokinase 1 inhibitors, primary screen, biochemical, G6PDH-coupled NADH absorbance, MLSCN library | hexokinase 1 [Trypanosoma brucei] | recombinant TbHK1, G6PDH-coupled NADH A340 | inhibition, % at 10 µM | 220,000 tested, 0.11% active;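 active means inhibition of 50% or more in the single-dose primary screen; inactive means inhibition below 50%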
* = called active by the depositor; i = inactive; ? = inconclusive; / = no result given; + = active, no number.

SMILES	MT stabilize HCS	Insulin prom up	Autophagy HCS	bCat nuc transl	TbHK1 inh
CCN(CCCNC(=O)COc1cc(=O)n(CC)c2ccccc12)Cc1ccccc1	5	0.13	+	0	5
COc1cc2c(cc1OC)C(c1cccs1)N(C(=O)c1ccncc1)CC2 (configuration not stated)	23*	0.06	i	32	-4
COc1ccc(C2C(C#N)=C(N)Oc3cc(O)ccc32)cc1OC (configuration not stated)	7	0.52	i	-2	8
S=c1[nH]c(-c2ccccc2)cn1/N=C/c1cccc2ccccc12	18*	1.3	i	4	-4
COc1ccccc1NC(=O)COc1ccccc1C(=O)c1cnn(-c2ccccc2)c1	8	0.79	i	-3	-5
Cc1ccc(N(CCC(=O)Nc2nnc(C3CC3)s2)S(=O)(=O)c2ccccc2)cc1	3	-0.18	i	0	25
Fc1ccccc1/C=N/NC(=S)Nc1ccc(Cl)cc1Cl	17*	0.08	i	?	2
Cc1cccc(NC(=O)CCN2C(=O)c3ccccc3C2=O)n1	5	/	+	-2	22
CCOC(=O)/C(C#N)=C\c1ccc(OC)c(OC)c1	4	-0.01	i	0	-26
O=C(CSc1cccs1)Nc1ccc(Cl)cc1	/	-1.2	/	-1	2
Cn1c(N)c(C(=O)COC(=O)CCCc2nc3ccccc3s2)c(=O)n(C)c1=O	3	0.4	+	-2	5
CC(=O)NCC1(O)CCCC(C)C1 (configuration not stated)	/	0.08	/	0	0
CCC12CN3CC(CC)(CN(C1)C3c1c(O)ccc3ccccc13)C2=O (configuration not stated)	3	/	+	/	2
Cc1ccc(C(=O)C2CCOC(C)(C)C2)cc1 (configuration not stated)	4	0.37	i	0	7
CCOC(=O)Cn1nc(C)c(NC(=O)c2ccc([N+](=O)[O-])c(C)c2)c1C	4	-0.92	i	0	8
CCN(CC)c1ccc(/C=N/NC(=O)c2ccc(Br)o2)cc1	33*	0.35	i	/	-24
C=C(C)Cn1c(-c2ccncc2)n[nH]c1=S	3	0.7	i	2	-7
CC1(C)OC(=O)C(=CNc2ccccn2)C(=O)O1	/	/	/	0	-29
CCN(CC)CCCNc1nc2cc(OC)c(OC)cc2c2nc(-c3ccccc3)nn12	1	-3.8	+	2	-13
Clc1cccc(Nc2nc(-c3cccnc3)cs2)c1	2	/	i	1	-4
CCC(OC(=O)c1cccs1)C(=O)NCc1ccc(C)cc1 (configuration not stated)	1	0.46	+	1	1
Cc1ccc(SCC(=O)Nc2ccc(S(=O)(=O)Nc3nccs3)cc2)cc1	4	0.15	+	-1	4
COc1ccccc1N1CCc2c(C)nc3c(OC)cccc3c21	0	-0.71	i	-5	-25
CCc1ccc(CNC(=O)Cn2nc(-c3ccc(C)cc3)ccc2=O)cc1	3	0.12	i	-4	6
O=c1c2c([N+](=O)[O-])cc([N+](=O)[O-])cc2sn1-c1ccc(Br)cc1	1	-0.06	i	0	92*
SMILES	MT stabilize HCS	Insulin prom up	Autophagy HCS	bCat nuc transl	TbHK1 inh
COc1ccc(S(=O)(=O)Nc2ccccc2-c2nnn(CC(=O)Nc3ccccc3OC)n2)cc1	14*	-0.98	i	0	9
Cc1ccc(CNCC(O)(c2ccccc2)c2ccc(Cl)cc2)cc1 (configuration not stated)	2	-1.3	+	3	21
COCCn1cnnc1SCC(=O)Nc1cc(OC)c([N+](=O)[O-])cc1C	2	-0.78	i	-1	-10
O=C(c1ccco1)N1CCN(C(=O)c2cc3c(=O)oc4ccccc4c3s2)CC1	4	0.51	+	0	-25
CC(=O)Oc1ccccc1-n1c(C)nc(=O)c(-c2ccccc2)c1C	/	1.1	/	0	-4
CC(C)(C)c1cc(C(=O)NNC(=O)c2ccc(Cl)cc2)no1	/	/	/	-5	-10
CN(C)CCCN(CCCN(C)C)C(=S)Nc1ccc(S(=O)(=O)N2CCOCC2)cc1	/	-0.19	/	0	3
Cc1ccccc1OCc1nc(-c2ccc(NC(=O)c3ccc4c(c3)OCO4)cc2)no1	3	-1.7	+	0	5
O=C(Nc1cccnc1)c1ccc(-c2ccc(Cl)cc2)o1	2	0.06	+	-1	-16
Cc1ccc(C2=C(c3ccc([N+](=O)[O-])cc3)C(=O)OC2)cc1C	4	0.22	+	2	-8
C/C(=N\NC(=O)c1ccc(CSc2nc(C)cc(C)n2)cc1)c1ccco1	4	-0.49	i	-2	-4
CC1CN(C(=O)c2ccc(COc3ccccc3Br)o2)CC(C)O1 (configuration not stated)	2	-0.71	i	-10	4
O=C(CN1CCCCCC1)NN(Cc1ccccc1)c1ccccc1	/	0.07	/	-2	-1
O=C(CSc1nnnn1-c1ccc2c(c1)OCO2)NCc1cccs1	3	/	i	2	0
CC1CCCCN1S(=O)(=O)c1ccc(C(=O)Nc2sccc2C(N)=O)cc1 (configuration not stated)	3	2.1	+	-3	-16
CN(Cc1ccccc1NS(=O)(=O)c1ccc2ccccc2c1)C1CCCCC1	3	-1.5	i	-4	1
CCOc1ccc(NS(=O)(=O)c2cc(NC(=O)c3cccc(C)c3)ccc2Cl)cc1	23*	-0.33	i	12	-1
NC(=O)c1ccsc1NC(=O)COC(=O)CCOc1ccccc1	/	0.6	/	-1	-6
CSc1nccc(-c2nn(-c3ccc(C)cc3)ccc2=O)n1	57*	-0.17	i	/	-25
N#CC(c1ccc(Cl)cc1)c1ccc2c(C(F)(F)F)cc(C(F)(F)F)nc2n1 (configuration not stated)	4	/	+	/	-4
O=C(O)c1ccc2c(=O)n3c(nc2c1)/C(=C/c1ccccc1C(F)(F)F)CCCC3	5	0.35	+	1	0
Nc1ccc(C(=O)N/N=C\C=C\c2ccc([N+](=O)[O-])cc2)cc1	4	-0.7	+	0	-7
COc1ccc(CNC(=O)CSc2cccc3cccnc23)cc1	/	0.76	/	0	-17
O=C(NC(=S)Nc1ccccc1N1CCCCC1)c1ccco1	3	-0.57	i	-1	0
Cc1ccc(S(=O)(=O)CCC(=O)OCC(=O)NCc2ccc(Cl)cc2)cc1	5	0.32	i	-3	1
CS(=O)(=O)ON=C1CCN(S(=O)(=O)c2ccccc2)CC1	6	3.5*	i	0	-2
O=C(CSc1nc2c(sc3ccccc32)c(=O)n1CCc1ccccc1)NCc1ccco1	1	0.54	+	/	27
